Experimental data published in ChEMBL document CHEMBL1142004, “Dipeptidyl aspartyl fluoromethylketones as potent caspase inhibitors: peptidomimetic replacement of the P2 alpha-amino acid by a alpha-hydroxy acid” (Bioorg Med Chem Lett, 2005).

Key:
HeLa = experiment: Concentration tested for 50% of TNF- alpha induce HeLa cell protection was determined; type: functional, cell-based; details: Homo sapiens
Outline: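 HeLa cells were treated with TNF-α to induce apoptosis, with inhibitor present. Viability was quantified by calcein AM uptake. The value is the inhibitor concentration giving 50% cell protection.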

Mus musculus [1] = experiment: Survival of mice with 0 mg/kg of compound treatment after induction of apoptosis by anti-Fas antibody at 6 hr (n=6); type: functional
Outline: (§1)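 Mice received an IV injection of anti-Fas monoclonal antibody; untreated controls received 8 µg. Five minutes later they received an IV dose of inhibitor in an aqueous vehicle containing 50 mM Tris–HCl, or vehicle alone. Six mice per group. Survivors were counted at 1, 3, 6 and 24 h and at 3 days, when the experiment ended, and reported as a percentage of each group.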

Mus musculus [2] = experiment: Survival of mice with 10 mg/kg of compound treatment after induction of apoptosis by anti-Fas antibody at 3 hr (n=6); type: functional; outline: as §1
[3] = Inhibitory concentration against Caspase-1
Mus musculus [4] = experiment: Survival of mice with 0.25 mg/kg of compound treatment after induction of apoptosis by anti-Fas antibody at 3 days(n=6); type: functional; details: 72 h; outline: as §1
Caspase-7 = target: T1, Caspase-7 (Homo sapiens, UniProt P55210); experiment: Inhibitory concentration against Caspase-7
T1 sequence (P55210 whole entry): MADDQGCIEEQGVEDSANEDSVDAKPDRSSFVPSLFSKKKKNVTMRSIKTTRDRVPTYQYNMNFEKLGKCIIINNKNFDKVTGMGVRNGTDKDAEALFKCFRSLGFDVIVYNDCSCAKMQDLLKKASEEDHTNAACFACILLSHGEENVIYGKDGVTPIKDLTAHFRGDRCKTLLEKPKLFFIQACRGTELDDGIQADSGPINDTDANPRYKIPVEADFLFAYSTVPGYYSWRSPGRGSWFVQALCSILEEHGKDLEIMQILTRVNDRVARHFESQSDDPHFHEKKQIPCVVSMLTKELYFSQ

Caspase-8 = Caspase-8 (Homo sapiens, UniProt Q14790); experiment: Inhibitory concentration against Caspase-8
Chain of Caspase-8 (Q14790 217-374 limits assumed): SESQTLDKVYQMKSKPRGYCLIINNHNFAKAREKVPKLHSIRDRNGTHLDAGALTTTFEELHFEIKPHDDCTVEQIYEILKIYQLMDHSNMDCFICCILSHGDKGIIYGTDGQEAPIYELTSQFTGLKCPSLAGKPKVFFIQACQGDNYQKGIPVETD
Chain of Caspase-8 (Q14790 385-479 limits assumed): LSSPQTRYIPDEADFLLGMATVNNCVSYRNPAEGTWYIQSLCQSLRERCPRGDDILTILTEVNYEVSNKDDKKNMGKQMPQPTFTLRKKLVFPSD

Mus musculus [5] = experiment: Survival of mice with 0.25 mg/kg of compound treatment after induction of apoptosis by anti-Fas antibody at 24 hr (n=6); type: functional; outline: as §1
Mus musculus [6] = experiment: Survival of mice with 1 mg/kg of compound treatment after induction of apoptosis by anti-Fas antibody at 24 hr (n=6); type: functional; outline: as §1
Mus musculus [7] = experiment: Survival of mice with 0 mg/kg of compound treatment after induction of apoptosis by anti-Fas antibody at 3 hr (n=6); type: functional; outline: as §1
Mus musculus [8] = experiment: Survival of mice with 10 mg/kg of compound treatment after induction of apoptosis by anti-Fas antibody at 6 hr (n=6); type: functional; outline: as §1
Mus musculus [9] = experiment: Survival of mice with 10 mg/kg of compound treatment after induction of apoptosis by anti-Fas antibody at 24 hr (n=6); type: functional; outline: as §1
Mus musculus [10] = experiment: Survival of mice with 1 mg/kg of compound treatment after induction of apoptosis by anti-Fas antibody at 3 hr (n=6); type: functional; outline: as §1
Mus musculus [11] = experiment: Survival of mice with 0.25 mg/kg of compound treatment after induction of apoptosis by anti-Fas antibody at 6 hr (n=6); type: functional; outline: as §1
Caspase-6 = target: T2, Caspase-6 (Homo sapiens, UniProt P55212); experiment: Inhibitory concentration against Caspase-6
T2 sequence (P55212 whole entry): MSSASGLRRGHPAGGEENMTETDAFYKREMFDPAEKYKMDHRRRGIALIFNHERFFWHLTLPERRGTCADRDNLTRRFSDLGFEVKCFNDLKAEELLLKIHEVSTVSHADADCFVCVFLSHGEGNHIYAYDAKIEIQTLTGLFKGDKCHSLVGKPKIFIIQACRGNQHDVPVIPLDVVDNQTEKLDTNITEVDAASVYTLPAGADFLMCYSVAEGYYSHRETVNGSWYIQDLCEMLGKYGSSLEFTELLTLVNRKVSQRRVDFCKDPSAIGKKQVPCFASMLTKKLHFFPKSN

Mus musculus [12] = experiment: Survival of mice with 0 mg/kg of compound treatment after induction of apoptosis by anti-Fas antibody at 24 hr (n=6); type: functional; outline: as §1
Caspase-3 = target: T3, Caspase-3 (Homo sapiens, UniProt P42574); experiment: Inhibitory concentration against human caspase-3
T3 sequence (P42574 whole entry): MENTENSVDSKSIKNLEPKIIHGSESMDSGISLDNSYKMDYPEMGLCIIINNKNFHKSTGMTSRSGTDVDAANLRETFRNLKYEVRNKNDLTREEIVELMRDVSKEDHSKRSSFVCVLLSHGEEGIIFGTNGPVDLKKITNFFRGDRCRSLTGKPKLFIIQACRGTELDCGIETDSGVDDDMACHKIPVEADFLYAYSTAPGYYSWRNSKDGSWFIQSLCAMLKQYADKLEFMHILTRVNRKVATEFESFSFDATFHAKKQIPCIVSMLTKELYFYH

[13] = Inhibitory concentration against Cathepsin B
Outline: (§2)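 Isolated-enzyme inhibition assays (calpain-1, cathepsin B, factor Xa) tested inhibitor at concentrations up to 100,000 nM. The read-out was IC50.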

Mus musculus [14] = experiment: Survival of mice with 0.25 mg/kg of compound treatment after induction of apoptosis by anti-Fas antibody at 3 hr (n=6); type: functional; outline: as §1
Mus musculus [15] = experiment: Survival of mice with 0 mg/kg of compound treatment after induction of apoptosis by anti-Fas antibody at 1 hr (n=6); type: functional; outline: as §1
[16] = Inhibitory concentration against Coagulation factor X; outline: as §2
Mus musculus [17] = experiment: Survival of mice with 1 mg/kg of compound treatment after induction of apoptosis by anti-Fas antibody at 6 hr (n=6); type: functional; outline: as §1
Caspase-9 = target: T4, Caspase-9 (Homo sapiens, UniProt P55211); experiment: Inhibitory concentration against Caspase-9
T4 sequence (P55211 whole entry): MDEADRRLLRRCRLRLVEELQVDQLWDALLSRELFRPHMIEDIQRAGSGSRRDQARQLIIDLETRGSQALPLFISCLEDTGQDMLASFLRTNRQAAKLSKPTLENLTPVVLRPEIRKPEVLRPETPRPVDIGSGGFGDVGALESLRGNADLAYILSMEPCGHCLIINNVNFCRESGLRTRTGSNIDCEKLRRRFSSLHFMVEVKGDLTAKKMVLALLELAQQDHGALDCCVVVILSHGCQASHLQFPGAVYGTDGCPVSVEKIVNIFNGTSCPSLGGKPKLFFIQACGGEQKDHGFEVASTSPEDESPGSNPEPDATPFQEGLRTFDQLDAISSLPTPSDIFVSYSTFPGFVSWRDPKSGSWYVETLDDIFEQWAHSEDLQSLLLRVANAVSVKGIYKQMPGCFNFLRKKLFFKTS

Mus musculus [18] = experiment: Survival of mice with 1 mg/kg of compound treatment after induction of apoptosis by anti-Fas antibody at 3 days(n=6); type: functional; details: 72 h; outline: as §1
Mus musculus [19] = experiment: Survival of mice with 0.25 mg/kg of compound treatment after induction of apoptosis by anti-Fas antibody at 1 hr (n=6); type: functional; outline: as §1
Mus musculus [20] = experiment: Survival of mice with 0 mg/kg of compound treatment after induction of apoptosis by anti-Fas antibody at 3 days(n=6); type: functional; outline: as §1
Mus musculus [21] = experiment: Survival of mice with 10 mg/kg of compound treatment after induction of apoptosis by anti-Fas antibody at 1 hr (n=6); type: functional; outline: as §1
[22] = target: T5, Calpain-1 catalytic subunit (Homo sapiens, UniProt P07384); experiment: Inhibitory concentration against Calpain 1; outline: as §2
T5 sequence (P07384 whole entry): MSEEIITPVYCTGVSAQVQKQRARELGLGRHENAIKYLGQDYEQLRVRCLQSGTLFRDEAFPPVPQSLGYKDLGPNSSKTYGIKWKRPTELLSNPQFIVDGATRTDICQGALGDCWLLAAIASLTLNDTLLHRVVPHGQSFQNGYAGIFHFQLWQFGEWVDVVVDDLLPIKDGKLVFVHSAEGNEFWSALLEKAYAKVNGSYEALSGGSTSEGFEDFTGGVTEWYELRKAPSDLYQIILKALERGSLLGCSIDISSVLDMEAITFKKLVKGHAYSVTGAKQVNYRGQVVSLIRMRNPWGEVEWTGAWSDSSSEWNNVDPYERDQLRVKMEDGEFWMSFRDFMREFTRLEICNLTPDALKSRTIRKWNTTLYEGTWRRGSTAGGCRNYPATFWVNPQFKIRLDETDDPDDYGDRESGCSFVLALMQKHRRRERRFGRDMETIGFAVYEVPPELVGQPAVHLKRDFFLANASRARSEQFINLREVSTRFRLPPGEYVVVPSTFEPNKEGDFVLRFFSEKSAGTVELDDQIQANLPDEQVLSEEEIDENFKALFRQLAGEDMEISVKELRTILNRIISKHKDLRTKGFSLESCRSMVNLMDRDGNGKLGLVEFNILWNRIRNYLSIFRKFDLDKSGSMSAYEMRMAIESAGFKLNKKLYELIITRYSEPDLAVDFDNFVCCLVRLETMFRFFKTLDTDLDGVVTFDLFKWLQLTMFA

Mus musculus [23] = experiment: Survival of mice with 10 mg/kg of compound treatment after induction of apoptosis by anti-Fas antibody at 3 days(n=6); type: functional; details: 72 h; outline: as §1

Structure (SMILES): CC(C)[C@H](OC(=O)Nc1ccccc1)C(=O)NC(CC(=O)O)C(=O)COc1cc(C(F)(F)F)nn1-c1ccccc1 (some centres undefined)
- Concentration (HeLa): 1100 nM

Structure (SMILES): CC(C)[C@H](OC(=O)Nc1ccccc1)C(=O)NC(CC(=O)O)C(=O)COC(=O)c1c(Cl)cccc1Cl (some centres undefined)
- Concentration (HeLa): 1000 nM

Structure (SMILES): C[C@H](OC(=O)Nc1ccccc1)C(=O)NC(CC(=O)O)C(=O)CF (some centres undefined)
- Concentration (HeLa): 1400 nM

Structure (SMILES): CC(C)[C@H](OC(=O)Nc1ccc(Cl)cc1Cl)C(=O)NC(CC(=O)O)C(=O)CF (some centres undefined)
- Concentration (HeLa): 100 nM

Structure (SMILES): CC(C)[C@H](OC(=O)Nc1ccccc1)C(=O)NC(CC(=O)O)C(=O)CF (some centres undefined)
- Survival (Mus musculus [1]): 0%
- survival at 10 mg/kg (Mus musculus [2]): 100%
- IC50 [3]: 12 nM
- survival at 0.25 mg/kg (Mus musculus [4]): 0%
- IC50 (Caspase-7): 11 nM
- IC50 (Caspase-8): 17 nM
- survival at 0.25 mg/kg (Mus musculus [5]): 0%
- survival at 1 mg/kg (Mus musculus [6]): 50%
- Concentration (HeLa): 200 nM
- Survival (Mus musculus [7]): 0%
- survival at 10 mg/kg (Mus musculus [8]): 100%
- survival at 10 mg/kg (Mus musculus [9]): 83%
- survival at 1 mg/kg (Mus musculus [10]): 100%
- survival at 0.25 mg/kg (Mus musculus [11]): 0%
- IC50 (Caspase-6): 50 nM
- Survival (Mus musculus [12]): 0%
- IC50 (Caspase-3): 17 nM
- IC50 [13]: > 100000 nM
- survival at 0.25 mg/kg (Mus musculus [14]): 100%
- Survival (Mus musculus [15]): 0%
- IC50 [16]: > 100000 nM
- survival at 1 mg/kg (Mus musculus [17]): 100%
- IC50 (Caspase-9): 30 nM
- survival at 1 mg/kg (Mus musculus [18]): 0%
- survival at 0.25 mg/kg (Mus musculus [19]): 100%
- Survival (Mus musculus [20]): 0%
- survival at 10 mg/kg (Mus musculus [21]): 100%
- IC50 [22]: > 100000 nM
- survival at 10 mg/kg (Mus musculus [23]): 83%

Structure (SMILES): CC(C)[C@H](NC(=O)Oc1ccccc1)C(=O)NC(CC(=O)O)C(=O)CF (some centres undefined)
- Concentration (HeLa): 250 nM
